From PubChem
Compounds with a hit are over-represented: about 2.4% of the library has one in this group of screens.
Scp-1 inhibitor: Scp-1 phosphatase inhibitors, primary screen, biochemical, colorimetric, uHTS; 340,000 tested, 0.88% active; Recombinant Scp1, phosphopeptide, malachite green phosphate absorbance; inhibition, % at 20 µM;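 active = inhibition above about 50% at 20 µM, limit read from the data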;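 note: plate controls were DMSO wells with enzyme for no effect and wells lacking enzyme for full effect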
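System: truncated SCP-1 phosphatase (76-261aa); medium: Tris acetate buffer pH 5.5 with MgCl2 and Tween-20; incubation: 45 min room-temperature reaction, 5 min colour, 30 min stabiliser; compound: single 20 µM dose, 1% DMSO; reagent: Phosphorylated 17-residue peptide substrate; read-out: % inhibition at 20 µM; technique: colorimetric free-phosphate detection, absorbance 630 nm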
NadD block: inhibitors of S. aureus NadD, primary screen, biochemical, colorimetric, uHTS | purified NadD enzyme, colorimetric absorbance read-out | 360,000 tested, 0.78% active | AID 602399, 2012 | inhibition, % at 20 µM; in the data active = inhibition above about 26%
STEP inh: STEP phosphatase inhibitors, primary screen, biochemical, fluorescence intensity, uHTS; Tyrosine-protein phosphatase non-receptor type 5 (Homo sapiens), P54829; recombinant STEP, OMFP fluorogenic substrate; inhibition, % at 20 µM; 360,000 tested, 0.25% active;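 active = inhibition at 20 µM, scaled per plate between control wells, above about 37%, limit read from the data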;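 note: 0% = DMSO with enzyme and substrate and 100% = substrate only without enzyme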
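Material: STEP (striatal-enriched tyrosine phosphatase) enzyme, cell-free; Compound dosing: 20 µM single dose in 1% DMSO; Technique: fluorescence read at 480 nm ex / 540 nm em; Times: reaction 20 min, ambient temperature; Medium: 50 mM Bis-Tris pH 6.0 with 2.5 mM DTT and 0.005% Tween 20; Also added: OMFP at 25 µM.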
SUMO1 PPI mod: modulators of SUMO1 protein-protein interactions, primary screen, biochemical, uHTS | Small ubiquitin-related modifier 1 (Homo sapiens), P63165 | SUMO1 binding to a labelled peptide, TR-FRET, 1 h | inhibition, % at 20 µM | 360,000 tested, 0.33% active; in the data active = inhibition above about 37%
LMPTP block: LMPTP phosphatase inhibitors, primary screen, biochemical, fluorescence intensity, uHTS; AID 651560, 2012; 360,000 tested, 0.22% active; Low molecular weight phosphotyrosine protein phosphatase (Homo sapiens), P24666; inhibition, % at 20 µM; recombinant LMPTP-A, OMFP fluorogenic substrate;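 active = compounds that cut the enzyme signal by at least half of the control window in the single-dose screen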;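 note: plate controls were DMSO wells with enzyme plus substrate for no effect and substrate without enzyme for full effect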
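Assay system: LMPTP-A phosphatase enzyme | Input: 0.625 nM enzyme | Also added: Fluorogenic phosphatase substrate OMFP at 400 µM final | Compound dosing: One test concentration per compound, 20 µM, with 3% DMSO overall | Schedule: 50 min enzyme reaction at room temperature, protected from light | Signal: Fluorescence intensity | Benchmarks: no-enzyme and uninhibited controls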
DNMT1 block: human DNMT1 methyltransferase inhibitors, primary screen, biochemical, molecular beacon, fluorescence, HinP1I cleavage, uHTS; AID 588458, 2011; 360,000 tested, 0.83% active; inhibition (reported as % activation of signal), % at 10 µM; DNA (cytosine-5)-methyltransferase 1 (Homo sapiens), P26358; in the data active = inhibition above about 50%
Scp-1 conf: Scp-1 phosphatase inhibitors, retest, confirmation, biochemical, colorimetric, single concentration | shares compounds with Scp-1 inhibitor | recombinant SCP-1 catalytic domain, phosphate release, malachite green absorbance | inhibition, % at 20 µM | 2,500 tested, 61% active | AID 540281, 2011;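 note: plate controls were DMSO with enzyme for no effect and buffer wells lacking enzyme for full effect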
Scp-1 MG ctr: colorimetric readout interference by compounds, confirmation, artefact control for Scp-1 inhibitor project, biochemical, single concentration; AID 540313, 2011; 2,500 tested, under 10 active; Colorimetric interference counterscreen, malachite green absorbance 630 nm; apparent inhibition (interference), % at 20 µM; shares compounds with Scp-1 inhibitor;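 note: compounds added after enzyme reaction finished so only phosphate colour detection is probed; plate controls were DMSO wells with completed Scp-1 reaction for no effect and substrate wells lacking enzyme for full effect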
Scp-1 Tm shift: Scp-1 binding by thermal shift, confirmation, orthogonal assay for Scp-1 inhibitor project, biophysical, differential scanning fluorimetry | thermal shift relative to vanadate control, % at 40 µM | Recombinant SCP1, Sypro Orange thermal shift Tm | shares compounds with Scp-1 inhibitor | 1,500 tested, 25% active | AID 540329, 2011;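 active = substances whose mean melting-temperature shift, as a percentage of the reference inhibitor's shift, reaches about 5.3%, limit read from the data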;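 note: 0% = Tm of DMSO wells and 100% = Tm with sodium orthovanadate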
The depositor's hits bear a star; / = not tested or not shown.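 Rule for the calls, unless noted: active = inhibition of at least 30% at 20 µM; inactive = the rest.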

SMILES	Scp-1 inhibitor	NadD block	STEP inh	SUMO1 PPI mod	LMPTP block	DNMT1 block	Scp-1 conf	Scp-1 MG ctr	Scp-1 Tm shift
CCN(CC)CCOC(=O)c1ccc(N/C=C(/C#N)c2nc(-c3ccc4c(c3)OCO4)cs2)cc1	8	24	86*	65*	22	-67	/	/	/
O=[N+]([O-])c1ccc(C(O)C[n+]2ccccc2)cc1 (stereo not given)	96*	13	-1	-23	-1	-10	0	1	/
Fc1cccc(Cc2c(-c3ccco3)nc3ccc(Br)cn23)c1	/	25	3	2	9	50*	/	/	/
Cc1cc2cc3c(cc2nc1SCC(=O)N1c2ccccc2CC1C)OCO3 (stereo not given)	5	16	7	-4	3	-6	/	/	/
CC(=O)c1ccc(NC(=O)C2CCN(S(=O)(=O)c3cccc4cccnc34)CC2)cc1	63*	2	3	0	0	4	-17	-16	/
O=C1CNC(=O)/C1=C\N1CCN(C(c2ccccc2)c2ccccc2)CC1	55*	5	2	0	-3	-6	-16	-9	/
Cc1cc(C)n2nc(SCC(=O)N/N=C/c3ccc(F)cc3)nc2n1	3	2	-4	51*	-2	3	/	/	/
O=C(O)CCCCCn1c(O)c(C=C2N=c3ccccc3=N2)sc1=S	74*	-4	22	-9	15	8	91*	-5	10*
COc1ccccc1NC(=O)c1ccc2c(c1)C(=O)N(Cc1ccco1)C2=O	-2	0	0	-5	0	1	/	/	/
O=C(CSc1nc2[nH]ncc2c(=O)[nH]1)Nc1ccccc1C(F)(F)F	51*	2	-3	1	0	0	-7	-8	/
Cc1ccc(NC(=O)/C=C/c2ccco2)nc1	63*	2	-3	-11	0	11	34*	-15	-5
Cc1ccc(C(=O)OCC(=O)c2ccccc2)cc1	-9	-3	2	2	0	2	/	/	/
CC(=O)Nc1cc(NC(C)=O)cc(C(=O)N2CCCC3CCCCC32)c1 (stereo not given)	61*	-6	38	17	12	39	54*	-1	5.7*
Cc1cc(C)c2c(N)c(C(=O)c3ccc(Cl)c(Cl)c3)sc2n1	80*	5	19	-5	62*	0	10	-8	/
CC(C)NC(=O)Nc1ccc2c(c1)C(=O)N([C@H](C)CO)C[C@H](C)[C@@H](CN(C)C(=O)Nc1ccc3c(c1)OCO3)O2	62*	0	0	1	-1	-1	-7	-17	/
O=C1C(Br)=Cc2cccc3cccc1c23	-6	-7	0	-31	0	28	/	/	/
CC(C)=C[C@H]1C[C@H](C)[C@H]2CC[C@H](C)c3c(O[C@@H]4OC[C@@H](O)[C@H](O)C4O)c(O)c(C)c1c32 (stereo not given in full)	-6	-8	-3	3	2	-5	/	/	/
CCCCN(C(=O)C1CCN(C(=O)c2ccccc2C)CC1)c1c(N)n(CC(C)C)c(=O)[nH]c1=O	1	-2	4	0	0	6	/	/	/
CCn1cc(C(=O)N[C@@H](CC(C)C)C(=O)NCCCn2ccnc2)c(=O)c2cc3c(cc21)OCO3	-7	-5	-2	-1	1	2	/	/	/
O=C(Nc1ccncc1Cl)c1ccncc1	-8	2	0	1	-2	2	/	/	/
O=C(O)c1ccc(Oc2ccc(S(=O)(=O)c3ccc(C(=O)O)c(C(=O)O)c3)cc2)cc1	54*	7	14	0	0	10	41*	-25	-10
O=C(Nc1ccc2oc(-c3ccccc3)nc2c1)c1ccc2c(c1)OCCO2	-12	-2	-6	2	-1	-1	/	/	/
O=C(c1sc2cc(Cl)ccc2c1Cl)N1CCN(CCc2ccccn2)CC1	-3	-4	0	4	1	-1	/	/	/
CCSc1nc(O)cc(=O)[nH]1	-8	-4	1	3	-1	2	/	/	/
COc1ccc(Cl)cc1NC(=O)CN(C)C(=O)c1n[nH]c2ccccc12	-3	-2	-1	3	-1	1	/	/	/
SMILES	Scp-1 inhibitor	NadD block	STEP inh	SUMO1 PPI mod	LMPTP block	DNMT1 block	Scp-1 conf	Scp-1 MG ctr	Scp-1 Tm shift
Cc1ccc(NC(=O)c2noc3c2CCc2ccccc2-3)cc1	56*	-1	-1	-3	1	0	-16	-15	/
C=CCn1c(=NC(=O)C2CC2)sc2cc(NC(C)=O)ccc21	-12	5	0	3	1	1	/	/	/
Cc1cc(CN2CCCCC2C(=O)Nc2ccc(Oc3cccnc3)cc2)oc1C (stereo not given)	-5	1	0	-4	1	0	/	/	/
Cc1noc(C)c1COc1ccc(C(=O)OCC(=O)N2c3ccccc3NC(=O)C2(C)C)cc1	69*	-2	-3	5	1	23	46*	-21	-3
O=C(Nc1ccc(N2CCOCC2)cc1)c1csc([C@H]2C[C@H](O)[C@@H](CO)O2)n1	/	-5	2	24	-2	4	/	/	/
Cc1ccc(S(=O)(=O)OCC(=O)Nc2ccc(C(=O)O)c(O)c2)cc1	64*	3	6	2	0	46	48*	-13	7.6*
O=C(c1ncn[nH]1)N1CCN(c2nc(-c3ccccc3)cs2)CC1	56*	9	0	15	4	21	39*	-1	2
Clc1cccc(Cc2c(-c3cccc(Cl)c3)nc3ccc(Br)cn23)c1	/	16	3	-4	4	-3	/	/	/
O=C(O)c1cccc2c1C(=O)N(c1ccc3c(c1)Cc1ccccc1-3)C2=O	64*	3	4	-21	-1	2	60*	-17	-14
Cc1c(CCC(=O)O)c(=O)oc2cc(OCc3ccccc3Br)ccc12	83*	8	3	19	4	-3	76*	-9	-11
CC[N+]1(CC(O)COC2CC(C)CC(C)(C)C2)CCOCC1 (stereo not given)	105*	2	-4	-1	-1	-4	91*	-11	-10
